ChEMBL document CHEMBL3877264, “Quinolidene-rhodanine conjugates: Facile synthesis and biological evaluation” (Eur J Med Chem, 2017)
In brackets after ≈: the same amount, converted by molar mass.

Assays:
[1] = Cytotoxicity against human A549 cells measured after 48 hrs by MTT assay; format: toxicity, cell-based
[2] = Cytotoxicity against […]-differentiated human THP1 cells assessed as growth inhibition at 100 ug/ml measured after 48 hrs by MTT assay relative to control; format: toxicity, cell-based, THP-1; settings: read-out: GI
Procedure, shortened: (§1)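 MTT assay with 48 h compound exposure. THP-1 macrophages made by 24 h PMA treatment. Each concentration tested in triplicate in one experiment. % cytotoxicity = (control−test)/(control−blank)×100, with control = cells + DMSO and blank = medium without cells. IC50 from % survival versus concentration plots.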

[3] = Selectivity index, ratio of GI50 for human THP1 cells to MIC for Mycobacterium tuberculosis H37Ra ATCC 25177 at dormant stage; format: toxicity, cell-based, THP-1; settings: read-out: Selectivity Index
Procedure, shortened: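 SI is the cell-line GI50 divided by the dormant-stage mycobacterial MIC. […] THP-1 macrophages were PMA-differentiated for 24 h.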

[4] = Cytotoxicity against primary HUVEC assessed as growth inhibition at 100 ug/ml measured after 48 hrs by MTT assay relative to control; format: toxicity, cell-based; settings: human, read-out: GI
[5] = Cytotoxicity against human PANC1 cells assessed as growth inhibition at 100 ug/ml measured after 48 hrs by MTT assay relative to control; format: toxicity, cell-based, PANC-1; settings: read-out: GI
[6] = system: Mycobacterium tuberculosis; assay: Growth inhibition of Mycobacterium bovis BCG ATCC 35743 at active stage at 0.78 ug/ml measured after 8 days by nitrate reductase dye based two fold dilution method relative to control; format: functional; settings: BCG str. ATCC 35743, 192 h, read-out: GI
Procedure, shortened: (§2)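 M. bovis BCG was grown in Dubos medium and assayed in Mycobacterium pheli minimal medium (pH 6.6), with compounds from DMSO stocks. Incubation lasted 8 days for active and 12 days for dormant cultures. Viability was read by nitrate reductase at 540 nm against cell-free blanks, with vehicle set as 100% growth. Primary screen was at 30, 10 and 3 µg/ml, in triplicate, mean ± SD. MIC was taken from dose-response curves.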

[7] = system: Mycobacterium tuberculosis; assay: Growth inhibition of Mycobacterium tuberculosis H37Ra ATCC 25177 at active stage at 50 ug/ml measured after 8 days by XTT dye based two fold dilution method relative to control; format: functional; settings: H37Ra ATCC 25177, 192 h, read-out: GI
Procedure, shortened: (§3)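 MTB H37Ra was grown in Dubos medium, then exposed in Mycobacterium pheli minimal medium (pH 6.6) to compounds dissolved in DMSO. The assay ended on day 8 (active) or day 12 (dormant). Viable cells were measured by XTT reduction menadione assay at 470 nm, blank-corrected, relative to vehicle control. Triplicates were expressed as mean ± SD. MIC came from dose-response curves.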

[8] = system: Mycobacterium tuberculosis; assay: Growth inhibition of Mycobacterium bovis BCG ATCC 35743 at dormant stage at 100 ug/ml measured after 12 days by nitrate reductase dye based two fold dilution method relative to control; format: functional; settings: BCG str. ATCC 35743, 288 h, read-out: GI; procedure, shortened: as §2
Pseudomonas fluorescens [9] = assay: Growth inhibition of Pseudomonas fluorescens NCIM 2036 at 30 ug/ml measured after 8 hrs relative to control; format: functional; settings: NCIM 2036, 8 h, read-out: GI
Procedure, shortened: (§4)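 Bacteria grown in LB at 37 °C and 180 rpm to OD 1. Compounds added to wells, then 0.1% inoculum of 1 OD culture (620 nm). Growth read as OD at 620 nm after 8 h for gram-negative and after 12 h for gram-positive strains.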

[10] = system: Mycobacterium tuberculosis; assay: Growth inhibition of Mycobacterium bovis BCG ATCC 35743 at dormant stage at 50 ug/ml measured after 12 days by nitrate reductase dye based two fold dilution method relative to control; format: functional; settings: BCG str. ATCC 35743, 288 h, read-out: GI; procedure, shortened: as §2
Candida albicans = assay: Antifungal activity against Candida albicans NCIM 3471 by standard agar method; format: functional
Procedure, shortened: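 MICs determined by standard agar method; DMSO as solvent control.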

[11] = system: Mycobacterium tuberculosis; assay: Growth inhibition of Mycobacterium bovis BCG ATCC 35743 at active stage at 6.25 ug/ml measured after 8 days by nitrate reductase dye based two fold dilution method relative to control; format: functional; settings: BCG str. ATCC 35743, 192 h, read-out: GI; procedure, shortened: as §2
Pseudomonas fluorescens [12] = assay: Growth inhibition of Pseudomonas fluorescens NCIM 2036 at 10 ug/ml measured after 8 hrs relative to control; format: functional; settings: NCIM 2036, 8 h, read-out: GI; procedure, shortened: as §4
[13] = Cytotoxicity against human THP1 cells assessed as growth inhibition at 100 ug/ml measured after 48 hrs by MTT assay relative to control; format: toxicity, cell-based, THP-1; settings: read-out: GI; procedure, shortened: as §1
[14] = system: Mycobacterium tuberculosis; assay: Growth inhibition of Mycobacterium bovis BCG ATCC 35743 at dormant stage at 6.25 ug/ml measured after 12 days by nitrate reductase dye based two fold dilution method relative to control; format: functional; settings: BCG str. ATCC 35743, 288 h, read-out: GI; procedure, shortened: as §2
[15] = system: Mycobacterium tuberculosis; assay: Growth inhibition of Mycobacterium bovis BCG ATCC 35743 at dormant stage at 3.13 ug/ml measured after 12 days by nitrate reductase dye based two fold dilution method relative to control; format: functional; settings: BCG str. ATCC 35743, 288 h, read-out: GI; procedure, shortened: as §2
Bacillus subtilis = assay: Growth inhibition of Bacillus subtilis NCIM 2079 at 3 ug/ml measured after 12 hrs relative to control; format: functional; settings: NCIM 2079, 12 h, read-out: GI; procedure, shortened: as §4
[16] = system: Mycobacterium tuberculosis; assay: Growth inhibition of Mycobacterium tuberculosis H37Ra ATCC 25177 at active stage at 100 ug/ml measured after 8 days by XTT dye based two fold dilution method relative to control; format: functional; settings: H37Ra ATCC 25177, 192 h, read-out: GI; procedure, shortened: as §3
[17] = system: Mycobacterium tuberculosis; assay: Growth inhibition of Mycobacterium bovis BCG ATCC 35743 at active stage at 50 ug/ml measured after 8 days by nitrate reductase dye based two fold dilution method relative to control; format: functional; settings: BCG str. ATCC 35743, 192 h, read-out: GI
Staphylococcus aureus [18] = assay: Antibacterial activity against of Staphylococcus aureus NCIM 2010 measured after 12 hrs; format: functional; settings: NCIM 2010, 12 h; procedure, shortened: as §4
[19] = Cytotoxicity against human THP1 cells measured after 48 hrs by MTT assay; format: toxicity, cell-based, THP-1; procedure, shortened: as §1
[20] = system: Mycobacterium tuberculosis; assay: Growth inhibition of Mycobacterium bovis BCG ATCC 35743 at dormant stage at 25 ug/ml measured after 12 days by nitrate reductase dye based two fold dilution method relative to control; format: functional; settings: BCG str. ATCC 35743, 288 h, read-out: GI; procedure, shortened: as §2
Staphylococcus aureus [21] = assay: Growth inhibition of Staphylococcus aureus NCIM 2010 at 10 ug/ml measured after 12 hrs relative to control; format: functional; settings: NCIM 2010, 12 h, read-out: GI; procedure, shortened: as §4
[22] = system: Mycobacterium tuberculosis; assay: Growth inhibition of Mycobacterium bovis BCG ATCC 35743 at dormant stage at 0.78 ug/ml measured after 12 days by nitrate reductase dye based two fold dilution method relative to control; format: functional; settings: BCG str. ATCC 35743, 288 h, read-out: GI; procedure, shortened: as §2
[23] = system: Mycobacterium tuberculosis; assay: Growth inhibition of Mycobacterium tuberculosis H37Ra ATCC 25177 at dormant stage at 1.56 ug/ml measured after 12 days by XTT dye based two fold dilution method relative to control; format: functional; settings: H37Ra ATCC 25177, 288 h, read-out: GI; procedure, shortened: as §3
[24] = system: Mycobacterium tuberculosis; assay: Growth inhibition of Mycobacterium tuberculosis H37Ra ATCC 25177 at dormant stage at 25 ug/ml measured after 12 days by XTT dye based two fold dilution method relative to control; format: functional; settings: H37Ra ATCC 25177, 288 h, read-out: GI; procedure, shortened: as §3
[25] = system: Mycobacterium tuberculosis; assay: Growth inhibition of Mycobacterium tuberculosis H37Ra ATCC 25177 at dormant stage at 100 ug/ml measured after 12 days by XTT dye based two fold dilution method relative to control; format: functional; settings: H37Ra ATCC 25177, 288 h, read-out: GI; procedure, shortened: as §3
[26] = system: Mycobacterium tuberculosis; assay: Growth inhibition of Mycobacterium bovis BCG ATCC 35743 at dormant stage at 12.5 ug/ml measured after 12 days by nitrate reductase dye based two fold dilution method relative to control; format: functional; settings: BCG str. ATCC 35743, 288 h, read-out: GI
[27] = system: Mycobacterium tuberculosis; assay: Growth inhibition of Mycobacterium bovis BCG ATCC 35743 at dormant stage at 30 ug/ml measured after 12 days by nitrate reductase dye based two fold dilution method relative to control; format: functional; settings: BCG str. ATCC 35743, 288 h, read-out: GI; procedure, shortened: as §2

| Compound | GI50 at 48 h [1] | inhibition at 48 h, 100 ug/ml [2] | selectivity ratio [3] | inhibition at 48 h, 100 ug/ml [4] | inhibition at 48 h, 100 ug/ml [5] | inhibition of growth at 0.78 µg/mL [6] | inhibition of growth at 50 µg/mL [7] | inhibition of growth at 100 µg/mL [8] | inhibition of growth at 30 µg/mL (Pseudomonas fluorescens [9]) | inhibition of growth at 50 µg/mL [10] | MIC (Candida albicans) | inhibition of growth at 6.25 µg/mL [11] | inhibition of growth at 10 µg/mL (Pseudomonas fluorescens [12]) | inhibition at 48 h, 100 ug/ml [13] | inhibition of growth at 6.25 µg/mL [14] | inhibition of growth at 3.13 µg/mL [15] | inhibition of growth at 3 µg/mL (Bacillus subtilis) | inhibition of growth at 100 µg/mL [16] | inhibition of growth at 50 µg/mL [17] | MIC (Staphylococcus aureus [18]) | further results |
| --- | --- | --- | --- | --- | --- | --- | --- | --- | --- | --- | --- | --- | --- | --- | --- | --- | --- | --- | --- | --- | --- |
| COc1ccc2nc(Cl)c(/C=C3\SC(=S)NC3=O)cc2c1 | > 100 µg/mL | 30.2% | 20.8 | 29.4% | 24.9% | -67.9% | 101% | 97.7% | 70.9% | 99% | 150 µg/mL (≈ 445 µM) | 95.7% | 81.8% | 26.3% | 89.9% | -4.93% | 1.79% | 90.3% | 97.3% | 7.86 µg/mL (≈ 23.3 µM) | GI50 at 48 h [19]: > 100 µg/mL; inhibition of growth at 25 µg/mL [20]: 81.6%; inhibition of growth at 10 µg/mL (Staphylococcus aureus [21]): 99.8%; inhibition of growth at 0.78 µg/mL [22]: -31.1%; inhibition of growth at 1.56 µg/mL [23]: -25.3%; inhibition of growth at 25 µg/mL [24]: 87.8%; inhibition of growth at 100 µg/mL [25]: 91.6%; inhibition of growth at 12.5 µg/mL [26]: 93.8%; inhibition of growth at 30 µg/mL [27]: -6.75% |
| Cc1cccc2cc(/C=C3\SC(=S)NC3=O)c(Cl)nc12 | > 100 µg/mL | 2.58% | 7.8 | 14.9% | 30.9% | -28.7% | 102% | 95% | 59% | 100% | 200 µg/mL (≈ 623 µM) | 87.8% | 22.9% | 13.2% | 62.9% | -5.18% | 3.54% | 113% | 98.4% | > 30 µg/mL | GI50 at 48 h [19]: > 100 µg/mL; inhibition of growth at 25 µg/mL [20]: 101%; inhibition of growth at 10 µg/mL (Staphylococcus aureus [21]): -9.23%; inhibition of growth at 0.78 µg/mL [22]: -16.3%; inhibition of growth at 1.56 µg/mL [23]: -17.5%; inhibition of growth at 25 µg/mL [24]: 103%; inhibition of growth at 100 µg/mL [25]: 104%; inhibition of growth at 12.5 µg/mL [26]: 95.4%; inhibition of growth at 30 µg/mL [27]: 60.5% |
